Assay outcomes (PubChem)
HKDC1 inhibitor: HKDC1 (human) hexokinase inhibition; Q2TB90; recombinant HKDC1, G6PDH/diaphorase resazurin coupled fluorescence; inhibition, % at 20 µM; hit rate 0.16% among 340,000;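 active means inhibition above about 35% when tested at 20 µM, limit read from the data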;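 further: plate controls were DMSO wells with enzyme for no effect and DMSO wells lacking enzyme for full effect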
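Test system: recombinant HKDC1 (HK5) hexokinase enzyme, produced in-house / Doses: 20 µM test compound, 1% DMSO / Timing: 90 min, room temperature / Detection: G6PDH/diaphorase-coupled fluorescence, 1 mM NADP, 100 µM resazurin, 525/613 nm / Control set: DMSO wells with and without enzyme mix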
A3A deaminase: blocks human APOBEC3A ssDNA deamination; hit rate 0.41% among 330,000; P31941; inhibition, % at 20 µM; recombinant A3A, FAM/TAMRA ssDNA deamination fluorescence;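 active means at least 40% inhibition at 20 µM here, with at most 30% in a related deaminase screen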;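 further: plate controls were A3A with DMSO for no effect and wells lacking A3A enzyme for full effect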
Target sequence (P31941 whole entry, looked up): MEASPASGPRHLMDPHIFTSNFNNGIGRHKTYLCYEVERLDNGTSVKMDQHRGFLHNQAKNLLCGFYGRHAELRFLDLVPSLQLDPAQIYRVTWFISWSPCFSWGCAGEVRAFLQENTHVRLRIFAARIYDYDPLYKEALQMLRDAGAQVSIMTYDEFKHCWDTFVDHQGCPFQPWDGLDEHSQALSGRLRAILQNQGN
hiPSC survival: hiPSC single-cell survival enhancement; ATPlite luminescence; 100% = ROCK inhibitor wells, 0% = DMSO; survival enhancement, % at 20 µM; hit rate 0.044% among 360,000; AID 602274; in the data active means survival enhancement above about 18%;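 further: cells exposed to compounds for 16 hours before the ATP read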
A3G deaminase: blocks human APOBEC3G single-stranded DNA deamination; recombinant A3G, ssDNA deamination FAM/TAMRA fluorescence; inhibition, % at 20 µM; hit rate 0.28% among 330,000; AID 493012;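 active means inhibition of at least 40% at 20 µM, with no more than 30% in the related APOBEC3A deaminase screen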;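 further: plate controls were DMSO wells with A3G for no effect and wells lacking A3G enzyme for full effect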
Target sequence (Q9HC16 whole entry, looked up): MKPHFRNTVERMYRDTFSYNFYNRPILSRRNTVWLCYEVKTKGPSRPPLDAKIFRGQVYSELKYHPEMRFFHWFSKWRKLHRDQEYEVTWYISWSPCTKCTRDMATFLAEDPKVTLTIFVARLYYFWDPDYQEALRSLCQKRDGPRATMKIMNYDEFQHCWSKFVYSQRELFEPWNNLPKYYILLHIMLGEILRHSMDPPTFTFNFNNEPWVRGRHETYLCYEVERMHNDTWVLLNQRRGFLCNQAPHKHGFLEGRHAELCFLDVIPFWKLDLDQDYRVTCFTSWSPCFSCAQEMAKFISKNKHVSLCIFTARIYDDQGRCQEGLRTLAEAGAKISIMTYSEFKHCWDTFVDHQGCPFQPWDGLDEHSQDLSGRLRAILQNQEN
PfG6PD inh: PfG6PD (Plasmodium falciparum) enzyme inhibition; hit rate 0.78% among 350,000; inhibition, % at 20 µM; PfGluPho enzyme, NADPH resazurin-diaphorase fluorescence; AID 504690;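 active means inhibition reaching at least a set limit at 20 µM in the primary screen, cut at about 59% in these data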;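 further: 0% = DMSO wells with substrate and 100% = DMSO wells lacking glucose-6-phosphate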
* marks the source's active call; other numbers are inactive results; nt = no result shown. Shown are actives, neighbours in structure and some others; about 1.4% of the full set was active somewhere.

SMILES | HKDC1 inhibitor | A3A deaminase | hiPSC survival | A3G deaminase | PfG6PD inh
C#CCOCCOCCOCCNc1nc(N2CCN(C(=O)CCCCCCCCCCNC(=O)[C@H](CCCCN)n3cc(C)nn3)CC2)nc(N2CCN(C(=O)CCCCCCCCCCNC(=O)[C@H](CCCN=C(N)N)n3cc(C[C@@H](C)CC)nn3)CC2)n1 | 0.7 | 1.5 | nt | 1.0 | 60.4*
CC(=O)NN1C(=O)c2ccc3c4c(ccc(c24)C1=O)C(=O)N(NC(C)=O)C3=O | 20.1 | -5.1 | -0.7 | -1.5 | 53.1
COc1ncc(-c2ccc(N3C(c4ccc([N+](=O)[O-])cc4)=Cc4ccccc4C3CC(C)=O)cc2)cn1 (stereo not drawn) | nt | nt | 0.2 | nt | nt
CCN(C(=O)c1cn(C)c(=O)c2ccccc12)c1ccccc1F | -4.9 | 0.0 | 0.0 | -1.1 | -15.3
O=Cc1ccccc1-n1cccn1 | -6.3 | -1.8 | 0.1 | -5.8 | -12.6
O=C(Nc1ccc2nc(-c3ccccc3)[nH]c2c1)c1ccco1 | 3.1 | -2.8 | -2.3 | -4.6 | 69.5*
COc1cc(CC(CC(=O)O)CC(C)OCc2ccccc2)cc(OC)c1 (stereo not drawn) | -4.0 | -3.5 | 20.2* | -9.0 | -4.7
CN(C)CCNC(=O)c1cccc2nc3c(ccc4ccccc43)nc12 | 2.9 | nt | -1.9 | nt | 15.3
c1cnc(N2CCN(c3cnccn3)CC2)nc1 | -1.0 | 3.8 | 1.2 | 0.8 | -1.7
NC(=O)CC(NC(=O)c1ccccc1)C(=O)O (stereo not drawn) | -4.6 | -4.0 | 20.5* | -4.6 | -1.1
NC(=S)N/N=C/c1ccc(-c2ccccc2)o1 | -3.1 | -6.3 | -0.9 | -16.9 | 14.3
O=C(CSc1n[nH]c(-c2ccncc2)n1)Nc1ccc(Br)cc1 | 24.6 | -0.1 | 0.0 | 2.7 | -46.1
COCC(COS(N)(=O)=O)Cc1ccccc1 (stereo not drawn) | -4.2 | -0.8 | -3.9 | -0.3 | -6.1
COc1ccc(C(=O)NNC(=O)c2ccccn2)cc1 | -12.4 | -1.7 | -3.6 | 4.8 | 13.1
CCOc1cc(CNc2ccc(O)cc2)ccc1OCc1ccc(Cl)cc1Cl | 18.9 | -2.2 | 0.0 | 8.8 | 88.1*
COC(=O)c1[nH]c2ccccc2c1NC(=O)CCN1CCSCC1 | 2.4 | -3.5 | 26.0* | -4.9 | -1.2
Cc1cccc(OCC(=O)NC(=S)NNC(=O)c2ccncc2)c1 | -5.9 | -8.8 | -0.4 | 39.6 | 77.0*
C#CCOCCOCCOCCNc1nc(N2CCN(C(=O)C(Cc3cc4ccccc4[nH]3)n3cc(C(N)C(C)CC)nn3)CC2)nc(N2CCN(C(=O)C(Cc3cc4ccccc4[nH]3)n3cc(C(N)C(C)CC)nn3)CC2)n1 (stereo not drawn) | 28.2 | -4.1 | -0.7 | -7.4 | 61.4*
O=C(Cn1ccc(NC(=O)OCc2ccccc2)nc1=O)NCCN1CCOCC1 | -5.5 | 5.6 | -2.5 | -2.0 | -2.2
O=C(Nc1ccc(F)c(F)c1)C1CCN(S(=O)(=O)c2cccc3nonc23)CC1 | -2.2 | -1.2 | -0.4 | -8.2 | 2.7
COc1ccc(NC2CCCN(C(=O)c3cn(C)c4ccccc34)C2)cc1 (stereo not drawn) | 3.3 | -5.8 | -0.4 | -6.4 | 3.8
COc1ccc(-c2cnc3c(NC(C)=O)cc(-c4cccc(NS(C)(=O)=O)c4)cn23)cc1OC | nt | nt | -2.3 | nt | nt
O=C(C(O)c1ccc(Br)cc1)N1CCC(Nc2ccc3[nH]ncc3c2)CC1 (stereo not drawn) | nt | nt | 111.0* | nt | nt
Nc1ncnc2[nH]c(=S)[nH]c12 | -9.8 | nt | 1.5 | nt | 28.9
Cc1ccc(C)c(S(=O)(=O)Nc2ccc3sc(C)nc3c2)c1 | 6.0 | 1.1 | -1.4 | 1.1 | 37.9
SMILES | HKDC1 inhibitor | A3A deaminase | hiPSC survival | A3G deaminase | PfG6PD inh
CC(C)C(=O)N(c1cc2sc(=O)oc2c2ccccc12)S(=O)(=O)c1cccs1 | 45.0* | -4.3 | -1.1 | 14.2 | 74.5*
CCN(C(=O)COc1ccc(N(C)S(=O)(=O)c2ccc(NC(C)=O)cc2)cc1)C1CCCCC1 | 13.6 | 12.2 | -0.9 | 17.3 | 10.6
Cc1ccc(C(=O)N2Cc3ccccc3CC2C(=O)O)cc1 (stereo not drawn) | -4.5 | 0.9 | 0.7 | -4.0 | 5.2
Cn1c(C(=O)NCc2ccc3c(c2)OCO3)cc2sccc21 | -3.4 | 6.3 | -0.9 | -3.9 | 20.0
Cc1ccc(CN2CCN(Cc3cn(C)nc3C)CC2CCO)o1 (stereo not drawn) | -7.6 | 1.2 | 22.4* | -4.7 | 13.8
CCC(Sc1ccc2nnc(-c3cccnc3)n2n1)C(=O)O (stereo not drawn) | -6.2 | 2.5 | 23.1* | 1.7 | -3.0
Oc1ccc(-c2cnns2)c(O)c1 | 45.4* | 1.2 | -0.2 | -1.6 | 43.7
CCCSc1nc(N2CCOCC2)c2c(c1C#N)CC(C)(C)SC2 | 6.1 | -3.1 | 22.6* | 7.9 | -13.2
CCOC(=O)c1ccc(NC(=O)c2nc(S(=O)(=O)Cc3ccccc3)ncc2Cl)cc1 | 5.9 | -1.1 | 20.5* | -1.6 | 48.4
CCOc1ccc(NC(=O)CN(C)Cc2cc(=O)n3c(-c4ccccc4)csc3n2)cc1OCC | -7.5 | 4.0 | 0.0 | -2.0 | 21.0
COc1cc(/C=N/NC(=O)CSc2cc(C)c(Br)cc2C)ccc1O | 2.3 | 2.3 | 0.7 | -3.8 | -5.3
C#CCOCCOCCOCCNc1nc(N2CCN(C(=O)CCCCCCCCCCNC(=O)[C@@H](CCSC)n3cc(CCO)nn3)CC2)nc(N2CCN(C(=O)CCCCCCCCCCNC(=O)[C@H](CCCN=C(N)N)n3cc(C[C@@H](C)CC)nn3)CC2)n1 | 9.5 | -3.5 | 4.6 | -5.0 | 69.3*
CC(C)Sc1n[nH]c(=O)n1-c1ccccc1 | -1.5 | 3.1 | -0.4 | -2.0 | 6.6
CCOc1cccc2cc(C(=O)NCc3ccc(Cl)cc3)c(=N)oc12 | -2.7 | -1.0 | 0.2 | 1.3 | 13.4
O=C(O)CCc1ccc(-c2ccccc2)o1 | -3.7 | 6.0 | -2.4 | 16.3 | 66.1*
CCCN1C(=O)/C(=C/c2c(N3CCNC(=O)C3CC(=O)OCC)nc3c(C)cccn3c2=O)SC1=S (stereo not drawn) | 12.2 | -1.5 | 0.0 | -1.8 | 59.9*
CCOC(=O)C1=C(O)c2ccccc2C(=O)/C1=C\c1ccc(CC)cc1 | 59.3* | nt | -1.2 | nt | 93.8*
O=C(Nc1ccc(N2CCOCC2)cc1)c1cccc(S(=O)(=O)N2CCCC2)c1 | -8.0 | -1.7 | 23.6* | -4.4 | 1.4
CC(OC(=O)c1cccc(S(=O)(=O)N2CCN(C)CC2)c1)C(=O)Nc1ccc(C(N)=O)cc1 (stereo not drawn) | -3.3 | -0.4 | 20.7* | -6.8 | -3.4
